Source: PubChem
In the library only some 2.9% were active in any assay of this set; here they are far more common.
Vif imaging = inhibitors of HIV Vif. HEK293T cells, Vif self-association by quenched fluorescence, imaging, 24 h. inhibition, % at 7.49 µM. hit rate 0.35% among 340,000. AID 602346; in the data active means inhibition above about 50%, passing the limit was not always enough
Cneo AK release = causes C. neoformans cell lysis. AID 651654. adenylate kinase release luminescence, 4 h; normalised: neutral wells 0, clomiphene wells 100. lysis activity, % at 15 µM. hit rate 0.2% among 360,000;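 active means mean lysis activity across replicates of at least 80%, whatever share of replicates individually reach that level; inactive means mean lysis activity below 80%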
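Material – Cryptococcus neoformans yeast cells · Quantity – 5 × 10^6 yeast cells/mL · Buffer or medium – YPD medium · Compound – single dose · Timing – 4 h static compound exposure, 37 °C, read 1 h post-reagent · Signal – adenylate kinase release luminescence · Read-out basis – lysis from increased AK signal · Benchmarks – Clomiphene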
FGF22 binding = binders of recombinant human FGF22 by thermal shift | activity (Tm shift, normalised), % at 9.99 µM | SYPRO orange fluorescence; percent of sucrose octasulfate shift, DMSO zero | hit rate 1.5% among 340,000 | AID 651658 | Q9HCT0;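 active means mean Tm shift, scaled 0 neutral to 100 positive control, at about 1.3% or above, every replicate too, limit read from the data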
Target sequence (Q9HCT0 whole entry, looked up): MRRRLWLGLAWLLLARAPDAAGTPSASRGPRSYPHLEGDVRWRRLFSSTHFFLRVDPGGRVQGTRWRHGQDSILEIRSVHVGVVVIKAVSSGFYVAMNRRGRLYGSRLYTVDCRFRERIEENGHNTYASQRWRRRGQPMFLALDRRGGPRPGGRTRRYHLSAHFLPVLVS
PGC1a acetyl inh = PGC1a acetylation modulation, inhibitor mode | U2OS PGC1a acetylation, AlphaScreen anti-acetyl-lysine; with virally co-expressed GCN5 acetyltransferase | inhibition, % at 15.6 µM | hit rate 0.17% among 350,000 | AID 651687;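 active means every replicate shows inhibition of at least 40%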;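 further: 0% = neutral control wells and 100% = positive control wells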
PglD DTNB = blocks C. jejuni PglD acetyltransferase activity. hit rate 0.098% among 360,000. purified PglD enzyme, DTNB colorimetric CoA detection. inhibition, % at 12.5 µM. AID 602405; in the data active means inhibition above about 16%, passing the limit was not always enough
Ecoli rRNA inh = inhibits bacterial ribosomal RNA function over humanized ribosomes; hit rate 1.6% among 350,000; GFP signal change (wild-type ribosome), % (no concentration beside the values); E. coli WT GFP vs humanized-ribosome RFP mutants, fluorescence, 24 h; active compounds read low; DMSO median 0, no signal -100;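 active means significant combined selectivity score with lowered wild-type GFP, culture density cut under 30%, mutant RFP and density less affected; inactive means any of these conditions unmet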
Active calls of the source: *; · = not tested or not shown.

SMILES | Vif imaging | Cneo AK release | FGF22 binding | PGC1a acetyl inh | PglD DTNB | Ecoli rRNA inh
CCOc1ccccc1N1CCN(C(=S)NCc2ccccc2)CC1 | 22 | -1 | 0 | 4 | -3 | -22*
Cn1c(N)c(C(=O)COC(=O)c2ccc(Cl)c(S(=O)(=O)N3CCCC3)c2)c(=O)n(C)c1=O | 2 | 3 | 0 | 7 | 2 | -26*
Cc1ccc(C(C)(c2ccc(N)cc2)c2ccc(N)cc2)cc1 | 2 | 4 | 0 | -24 | -5 | -39*
CC(=O)NCCc1nc2ccccc2n1CCOc1cccc(C)c1 | -1 | · | 0 | -24 | · | -28*
COc1ccc(NC(=S)NCc2cccnc2)cc1 | 8 | · | 0 | 8 | · | -4
CC1(C)C2CC=C(/C=N/NC(=O)c3ccccc3Br)C1C2 (configuration not stated) | 3 | · | 43* | · | · | 5
COCC(=O)Nc1ccc2c(c1)[C@@H]1C[C@@H](CC(=O)O)O[C@@H](CO)[C@@H]1O2 | · | 2 | 0 | 8 | 1 | -2
C[C@@H]1CN([C@@H](C)CO)C(=O)c2cc(NC(=O)CCC(F)(F)F)ccc2O[C@@H](C)CCCCO[C@H]1CN(C)S(=O)(=O)c1cn(C)cn1 | · | -1 | 0 | · | -1 | 2
COCCCNc1c2c(nc3ccccc13)CCC2 | 0 | 0 | 44* | 3 | · | 13
C/C(=N\NC(=O)CCc1c(C)n[nH]c1C)c1ccc([N+](=O)[O-])cc1 | -32 | 1 | 0 | 14 | 1 | -2
Cc1cc(C(=O)NCCC2=CCCCC2)ccc1[N+](=O)[O-] | -5 | 10 | 0 | -3 | 1 | -35*
CC[C@@H](NC(=O)[C@@H](Cc1ccccc1)NC(=O)CC[C@H]1O[C@@H](n2ccc(=O)[nH]c2=O)[C@H](O)[C@@H]1O)c1ccccc1 | · | 1 | 0 | 5 | -7 | -8.9*
CC(=O)Nc1ccc(/C(C)=N/NC(=O)c2ccc(COc3ccccc3Cl)o2)cc1 | 1 | 2 | 0 | 5 | 7 | -30*
COc1cccc(S(=O)(=O)Nc2ccc3c(c2)[C@H]2C[C@H](CC(=O)NCc4ccccc4F)O[C@@H](CO)[C@H]2O3)c1 | · | 95* | -1 | -8 | 0 | 2
Cc1ccccc1NC(=O)CNc1ccc(Cl)c(C(F)(F)F)c1 | 0 | · | · | -14 | -6 | ·
CCN(CC)C(=O)c1nc[nH]c1C(=O)O[C@@H](C)c1ccccc1 | -1 | -4 | 0 | -1 | -2 | 8
COc1ccc(CN(C)C[C@H]2Oc3c(NC(=O)Nc4cccc5ccccc45)cccc3C(=O)N([C@H](C)CO)C[C@H]2C)cc1 | · | 2 | 0 | 8 | 2 | -4
COCCCNC(=S)N/N=C/c1ccc(OC)cc1 | · | 8 | 0 | 8 | 3 | -6
COc1ccc(S(=O)(=O)N[C@H]2C=C[C@H](CC(=O)N3CCC(Cc4ccccc4)CC3)O[C@@H]2CO)cc1 | · | 89* | 0 | -15 | 3 | -15
CN(C)c1ccc(/C=N/NC(=O)CCc2c[nH]c3ccccc23)cc1 | 6 | · | 44* | · | · | 0
C[C@H](CO)N1C[C@H](C)[C@@H](CN(C)S(=O)(=O)c2ccc(F)cc2)OCCCC[C@H](C)Oc2ccc(NS(=O)(=O)c3cccs3)cc2C1=O | · | -1 | 0 | -20 | 0 | -9
O=C(NCCN1CCCCC1)[C@@H]1N[C@@H]2c3ccc(-c4ccncc4)c(=O)n3C[C@@H]2[C@H]1CO | · | 103* | 0 | · | 2 | 2
Cc1cccc(NNC(=O)C(=O)NNc2cccc(C)c2)c1 | -1 | 0 | · | 6 | 3 | 8
NC(=O)N/N=C/c1ccccc1OC(=O)c1ccccc1Br | 4 | · | 43* | 5 | · | -30
COC(=O)CC1C(=O)NCCN1C(=S)NC(=O)CCc1ccccc1 (configuration not stated) | 1 | · | 0 | 1 | · | 4
SMILES | Vif imaging | Cneo AK release | FGF22 binding | PGC1a acetyl inh | PglD DTNB | Ecoli rRNA inh
Cc1ccc(NS(=O)(=O)c2ccc(Cl)c(N=Nc3c(O)[nH]c(=O)[nH]c3=O)c2)cc1Cl | 8 | -2 | 0 | -4 | -2 | -3
Cc1cc(C(=O)Nc2cccc3c2O[C@@H](CN(C)C(=O)Nc2ccccc2)[C@@H](C)CN([C@H](C)CO)C3=O)n(C)n1 | · | -3 | 0 | -3 | -5 | -5
C[C@H]1CN([C@@H](C)CO)C(=O)c2cc(C#CC3CCCCC3)cnc2O[C@@H]1CN(C)C | · | · | · | 0 | · | 1
CCOC(=O)c1ccc2[nH]c3c(c2c1)CCCC3O (configuration not stated) | 1 | · | 0 | · | · | -32*
CC(C)C[C@H]1CN([C@@H](Cc2ccc(O)cc2)CN2CCC[C@@H]2CN2C(=S)NC[C@@H]2Cc2ccccc2)C(=S)N1CC1CCCCCC1 | 15 | 1 | 0 | -15 | 3 | 17
COc1ccc(S(=O)(=O)Nc2ccc3c(c2)C(=O)N([C@H](C)CO)C[C@@H](C)[C@H](CN(C)C(=O)C2CCCCC2)OCCCC[C@@H](C)O3)cc1 | · | 0 | 1.5* | -2 | -1 | -5
COCn1cnc(-c2ccccc2)c1-c1ccccc1 | 3 | -4 | 0 | -2 | 5 | -28*
CC(=O)N[C@H]1CC[C@@H](CCNC(=O)C2CCCCC2)O[C@@H]1CO | · | · | · | · | · | 2
Cn1c(/C=C/c2ccccc2)nc2ccccc21 | 16 | · | 0 | · | · | -24*
N#CC(c1ccccn1)c1ncc(C(F)(F)F)cc1Cl (configuration not stated) | 6 | -1 | 43* | -1 | -13 | 11
C/C(N)=C(/C#N)C(=O)CSc1nnc(-c2ccccc2)n1C | 0 | -1 | 0 | 0 | 1 | 9
COc1cccc(C(=O)NC(=S)Nc2ccccc2N2CCOCC2)c1 | -4 | 36 | · | 0 | -2 | ·
O=C(NCc1cccc(Cl)c1)c1ccc2c(c1)SC1=NS(=O)(=O)CCN12 | 19 | · | 0 | · | · | 4
CC(C)CN(C(=O)CCNC(=O)c1ccc([N+](=O)[O-])cc1)C1CCS(=O)(=O)C1 (configuration not stated) | 13 | 0 | 0 | 9 | -2 | 0
C[C@H]1CN([C@@H](C)CO)C(=O)c2cc(NS(=O)(=O)c3ccc(Cl)cc3)ccc2O[C@@H]1CN(C)C(=O)Nc1ccc(C(F)(F)F)cc1 | · | · | · | 7 | · | -4
Clc1ccccc1CNCc1ccncc1 | -3 | -1 | 43* | 0 | 3 | 11
CCOC(=O)c1c(C)[n+]([O-])c2ccc3c(non3O)c12 | -5 | · | 44* | · | · | -26
COc1cc(/C=C/C(=O)Nc2ccc(OC)c(S(=O)(=O)N3CCOCC3)c2)ccc1OC(F)F | -3 | -1 | 1.6* | -12 | 2 | -5
O=C1NC[C@H](CCCCN2C[C@H](Cc3ccccc3)N(Cc3ccccc3)C(=O)C2=O)N(CC2CCCCC2)C1=O | · | · | 1 | · | · | 5
O=C(CCl)Nc1ccccc1C(=O)NCc1ccccc1 | -1 | · | 43* | · | · | 4
CCN(CC)CC(=O)N1CCCC(C(=O)c2ccccc2OC)C1 (configuration not stated) | -10 | -1 | 0 | 0 | 3 | 12
CCOc1ccc(/C=C2/SC(=O)NC2=S)cc1 | -9 | 1 | · | 1 | 0 | ·
COc1cc(OC)c(C(=O)OCC(=O)Nc2cc(C)on2)cc1OC | -4 | · | 43* | 5 | · | 8
